Source: ChEMBL document CHEMBL4321857, “Synthesis and Pharmacological Evaluation of Triazolopyrimidinone Derivatives as Noncompetitive, Intracellular Antagonists for CC Chemokine Receptors 2 and 5” (J Med Chem, 2019)
The source made the active and inactive calls. No cut-off for these calls is given here.

How the values were obtained:
[1] = biological target: T1, C-C chemokine receptor type 5 (Homo sapiens, UniProt P51681); assay: Antagonist activity at human TEV cleavage site-linked CCR5 expressed in human U2OS cells harboring beta-lactamase reporter gene assessed as inhibition of CCL3-induced beta-arrestin recruitment at 1 uM incubated for 30 mins followed by CCL3 stimulation and measured after 16 hrs by Tango assay relative to control; type: cell-based
Target sequence in this assay (P51681 whole entry, looked up): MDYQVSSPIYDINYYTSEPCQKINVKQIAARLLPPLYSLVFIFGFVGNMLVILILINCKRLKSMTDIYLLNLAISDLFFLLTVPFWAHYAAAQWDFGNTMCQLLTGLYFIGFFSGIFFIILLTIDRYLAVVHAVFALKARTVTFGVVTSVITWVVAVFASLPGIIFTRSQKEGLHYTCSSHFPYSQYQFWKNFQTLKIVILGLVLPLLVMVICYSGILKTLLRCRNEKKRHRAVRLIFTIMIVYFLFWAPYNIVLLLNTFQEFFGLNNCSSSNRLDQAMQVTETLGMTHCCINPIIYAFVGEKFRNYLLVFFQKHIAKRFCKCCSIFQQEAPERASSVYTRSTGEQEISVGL

[2] = biological target: T2, C-C chemokine receptor type 2 (Homo sapiens, UniProt P41597); assay: Displacement of [3H]-CCR2-RA-[R] from human CCR2 expressed in human U2OS cells incubated for 2 hrs by scintillation spectrometric method; type: cell-based
Target sequence in this assay (P41597 whole entry): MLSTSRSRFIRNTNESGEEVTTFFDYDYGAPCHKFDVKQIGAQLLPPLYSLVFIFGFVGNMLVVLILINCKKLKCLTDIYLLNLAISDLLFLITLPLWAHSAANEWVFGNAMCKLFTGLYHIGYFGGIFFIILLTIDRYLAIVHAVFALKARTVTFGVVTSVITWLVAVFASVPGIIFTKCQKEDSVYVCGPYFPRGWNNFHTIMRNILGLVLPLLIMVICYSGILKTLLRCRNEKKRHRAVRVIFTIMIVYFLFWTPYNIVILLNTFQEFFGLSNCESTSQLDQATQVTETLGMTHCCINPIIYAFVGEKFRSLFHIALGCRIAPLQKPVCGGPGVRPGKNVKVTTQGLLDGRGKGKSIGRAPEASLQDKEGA

[3] = biological target: T1, C-C chemokine receptor type 5; assay: Antagonist activity at human TEV cleavage site-linked CCR5 expressed in human U2OS cells harboring beta-lactamase reporter gene assessed as inhibition of CCL3-induced beta-arrestin recruitment incubated for 30 mins followed by CCL3 stimulation and measured after 16 hrs by Tango assay; type: cell-based
Target sequence in this assay (P51681 whole entry): as the sequence (P51681 whole entry, looked up) above

[4] = biological target: T2, C-C chemokine receptor type 2; assay: Antagonist activity at CCR2b in human THP1 cells assessed as inhibition of human MCP1 induced calcium flux by fluo-4 dye based fluorescence assay; type: functional, cell-based
Target sequence in this assay (P41597 whole entry): as the sequence (P41597 whole entry) above

[5] = biological target: T2, C-C chemokine receptor type 2; assay: Antagonist activity at human TEV cleavage site-linked CCR2b expressed in human U2OS cells harboring beta-lactamase reporter gene assessed as inhibition of CCL2-induced beta-arrestin recruitment incubated for 30 mins followed by CCL2 stimulation and measured after 16 hrs by Tango assay; type: cell-based
Summary of the method: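 Tango CCR2b-bla U2OS cells: 10 000 cells/well in FreeStyle medium, 30 min preincubation at room temperature with increasing antagonist concentrations (DMSO ≤0.5%), then 16 h with CCL2 at EC80 (5 nM), 37 °C, 5% CO2. LiveBLAzer-FRET B/G substrate 2 h at room temperature; 460/535 nm emission ratio at 400 nm excitation. IC50 by nonlinear regression.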
Target sequence in this assay (P41597 whole entry): as above

Homo sapiens = species: Homo sapiens; assay: Selectivity ratio of IC50 for human TEV cleavage site-linked CCR5 expressed in human U2OS cells to IC50 for human TEV cleavage site-linked CCR2b expressed in human U2OS cells; type: cell-based
[6] = biological target: T2, C-C chemokine receptor type 2; assay: Non-competitive insurmountable antagonist activity at human CCR2 expressed in human U2OS cell membranes assessed as Emax for CCL2-stimulated [35S]GTPgammaS binding at 10 nM preincubated for 30 mins followed by [35S]GTPgammaS addition and measured after 90 mins (reference value: 107 +/- 2%); type: functional
Target sequence in this assay (P41597 whole entry, looked up): as the sequence (P41597 whole entry) above

[7] = biological target: T2, C-C chemokine receptor type 2; assay: Non-competitive insurmountable antagonist activity at human CCR2 expressed in human U2OS cell membranes assessed as Emax for CCL2-stimulated [35S]GTPgammaS binding at 1 nM preincubated for 30 mins followed by [35S]GTPgammaS addition and measured after 90 mins (reference value: 107 +/- 2%); type: functional
Target sequence in this assay (P41597 whole entry, looked up): as the sequence (P41597 whole entry) above

[8] = biological target: T2, C-C chemokine receptor type 2; assay: Non-competitive insurmountable antagonist activity at human CCR2 expressed in human U2OS cell membranes assessed as Emax for CCL2-stimulated [35S]GTPgammaS binding at 3 nM preincubated for 30 mins followed by [35S]GTPgammaS addition and measured after 90 mins (reference value: 107 +/- 2%); type: functional
Target sequence in this assay (P41597 whole entry, looked up): as the sequence (P41597 whole entry) above

[9] = biological target: T1, C-C chemokine receptor type 5; assay: Non-competitive insurmountable antagonist activity at human CCR5 expressed in human U2OS cell membranes assessed as Emax for CCL3-stimulated [35S]GTPgammaS binding at 100 nM preincubated for 30 mins followed by [35S]GTPgammaS addition and measured after 90 mins (reference value: 108 +/- 2%); type: functional
Target sequence in this assay (P51681 whole entry, looked up): as the sequence (P51681 whole entry, looked up) above

[10] = biological target: T1, C-C chemokine receptor type 5; assay: Non-competitive insurmountable antagonist activity at human CCR5 expressed in human U2OS cell membranes assessed as Emax for CCL3-stimulated [35S]GTPgammaS binding at 300 nM preincubated for 30 mins followed by [35S]GTPgammaS addition and measured after 90 mins (reference value: 108 +/- 2%); type: functional
Target sequence in this assay (P51681 whole entry, looked up): as above

[11] = biological target: T1, C-C chemokine receptor type 5; assay: Non-competitive insurmountable antagonist activity at human CCR5 expressed in human U2OS cell membranes assessed as Emax for CCL3-stimulated [35S]GTPgammaS binding at 30 nM preincubated for 30 mins followed by [35S]GTPgammaS addition and measured after 90 mins (reference value: 108 +/- 2%); type: functional
Target sequence in this assay (P51681 whole entry, looked up): as above

[12] = biological target: T2, C-C chemokine receptor type 2; assay: Inverse agonist activity at human CCR2 assessed as reduction in [35S]GTPgammaS binding at 1 uM relative to control; type: functional; design: scale not given: the % may be the effect or the level left
Target sequence in this assay (P41597 whole entry, looked up): as the sequence (P41597 whole entry) above

[13] = biological target: T2, C-C chemokine receptor type 2; assay: Non-competitive insurmountable antagonist activity at human CCR2 expressed in human U2OS cell membranes assessed as Emax for CCL2-stimulated [35S]GTPgammaS binding at 30 nM preincubated for 30 mins followed by [35S]GTPgammaS addition and measured after 90 mins (reference value: 107 +/- 2%); type: functional
Target sequence in this assay (P41597 whole entry, looked up): as the sequence (P41597 whole entry) above

[14] = biological target: T2, C-C chemokine receptor type 2; assay: Non-competitive insurmountable antagonist activity at human CCR2 expressed in human U2OS cell membranes assessed as Emax for CCL2-stimulated [35S]GTPgammaS binding at 100 nM preincubated for 30 mins followed by [35S]GTPgammaS addition and measured after 90 mins (reference value: 107 +/- 2%); type: functional
Target sequence in this assay (P41597 whole entry, looked up): as the sequence (P41597 whole entry) above

[15] = biological target: T1, C-C chemokine receptor type 5; assay: Non-competitive insurmountable antagonist activity at human CCR5 expressed in human U2OS cell membranes assessed as Emax for CCL3-stimulated [35S]GTPgammaS binding at 1000 nM preincubated for 30 mins followed by [35S]GTPgammaS addition and measured after 90 mins (reference value: 108 +/- 2%); type: functional
Target sequence in this assay (P51681 whole entry, looked up): as the sequence (P51681 whole entry, looked up) above

SMILES	inhibition [1]	Ki ([2]; read-out: Ki)	also measured
O=C(O)c1ccccc1Oc1ccc(Cl)cc1NS(=O)(=O)c1ccc(Cl)c(Cl)c1	< 50%	–	–
CC(C)c1[nH]c2nc(N)nn2c(=O)c1Cc1cc(Cl)cc(Cl)c1	> 70%	2.2 nM	IC50 ([3]; read-out: pIC50 (converted)): 324 nM
Cc1ccccc1Cc1c(C2CC2)[nH]c2nc(N)nn2c1=O	28%	15.7 nM	–
Nc1nc2[nH]c(C3CC3)c(Cc3cccc(Cl)c3)c(=O)n2n1	> 70%	1.3 nM	IC50 [4]: 16 to 20 nM; IC50 ([3]; read-out: pIC50 (converted)): 575 nM; IC50 [5]: 10 nM
CC(C)c1[nH]c2nc(N)nn2c(=O)c1Cc1cc(Br)cc(Br)c1	64%	2.1 nM	–
Nc1nc2[nH]c(C3CCCC3)c(Cc3cccc(Cl)c3)c(=O)n2n1	> 70%	1.6 nM	IC50 ([3]; read-out: pIC50 (converted)): 372 nM
CC(=O)C1=C(O)C(=O)N(c2ccc(Cl)cc2F)[C@@H]1C1CCCCC1	< 50%	–	IC50 ([3]; read-out: IC50): 703 nM
COc1ccc(Cc2c(C3CC3)[nH]c3nc(N)nn3c2=O)cc1	–	20.9 nM	–
Cc1[nH]c2nc(N)nn2c(=O)c1Cc1cccc(Cl)c1	–	17.2 nM	Ki ([2]; read-out: pKi (converted)): 16.6 nM
COc1ccccc1Cc1c(C2CC2)[nH]c2nc(N)nn2c1=O	–	105 nM	–
Cc1ccc(-c2[nH]c3nc(N)nn3c(=O)c2Cc2cccc(Cl)c2)cc1	–	159 nM	Ki ([2]; read-out: pKi (converted)): 155 nM
Cc1ccc(-c2ccc3c(c2)C=C(C(=O)Nc2ccc(C[N+](C)(C)C4CCOCC4)cc2)CCC3)cc1	Active	–	IC50 ([3]; read-out: IC50): 6 nM
CCCCc1[nH]c2nc(N)nn2c(=O)c1Cc1cccc(Cl)c1	> 70%	2.3 nM	IC50 ([3]; read-out: pIC50 (converted)): 513 nM
Nc1nc2[nH]c(C3CC3)c(Cc3ccc(Cl)c(Cl)c3)c(=O)n2n1	> 70%	0.4 nM	IC50 ([3]; read-out: pIC50 (converted)): 214 nM
COc1cccc(Cc2c(C3CC3)[nH]c3nc(N)nn3c2=O)c1	–	13 nM	–
CC(C)c1[nH]c2nc(N)nn2c(=O)c1Cc1cc(Cl)ccc1Cl	20%	22.5 nM	–
Nc1nc2[nH]c(C3CC3)c(Cc3ccccc3)c(=O)n2n1	35%	5.9 nM	Ki ([2]; read-out: pKi (converted)): 5.37 nM
CCCCCc1[nH]c2nc(N)nn2c(=O)c1Cc1cccc(Cl)c1	38%	7.2 nM	–
O=c1c(Cc2cccc(Cl)c2)c(C2CC2)[nH]c2ncnn12	60%	1.7 nM	–
Nc1nc2[nH]c(-c3ccccc3)c(Cc3cccc(Cl)c3)c(=O)n2n1	–	26.7 nM	–
Cc1ccc(Cc2c(C3CC3)[nH]c3nc(N)nn3c2=O)cc1	–	3.5 nM	–

SMILES	inhibition [1]	Ki ([2]; read-out: Ki)	also measured
Nc1nc2[nH]c(C3CC3)c(Cc3cccc(Br)c3)c(=O)n2n1	60%	0.9 nM	Ki ([2]; read-out: pKi (converted)): 0.832 nM
Nc1nc2[nH]c(C3CC3)c(Cc3cccc(C(F)(F)F)c3)c(=O)n2n1	36%	5.9 nM	Ki ([2]; read-out: pKi (converted)): 5.5 nM
Nc1nc2[nH]c(C3CC3)c(Cc3ccc(F)cc3)c(=O)n2n1	31%	4.1 nM	–
Cc1nc2[nH]c(C3CC3)c(Cc3cccc(Cl)c3)c(=O)n2n1	35%	3.5 nM	–
Nc1nc2[nH]c(C3CC3)c(Cc3cccc(F)c3)c(=O)n2n1	43%	3.4 nM	–
CCc1[nH]c2nc(N)nn2c(=O)c1Cc1cccc(Cl)c1	29%	4 nM	–
CC[C@@H](c1ccc(F)c(F)c1)n1c(C(=O)OC)c(-c2ccno2)[nH]c1=S	< 50%	–	–
CCCCCCc1[nH]c2nc(N)nn2c(=O)c1Cc1cccc(Cl)c1	–	22 nM	–
Nc1nc2[nH]c(CCc3ccccc3)c(Cc3cccc(Cl)c3)c(=O)n2n1	–	52.3 nM	Ki ([2]; read-out: pKi (converted)): 51.3 nM
CC(C)c1[nH]c2nc(N)nn2c(=O)c1Cc1cccc(Cl)c1	> 70%	1.9 nM	IC50 ([3]; read-out: pIC50 (converted)): 275 nM
Nc1nc2[nH]c(C3CC3)c(Cc3ccc(Br)cc3)c(=O)n2n1	14%	1.5 nM	–
CC(C)c1[nH]c2nc(N)nn2c(=O)c1Cc1ccc(Cl)c(Br)c1	> 70%	0.4 nM	IC50 ([3]; read-out: pIC50 (converted)): 112 nM; IC50 [5]: 4 nM; Ratio IC50 (Homo sapiens): 29; Emax [6]: 33%; Emax [7]: 72%; Emax [8]: 51%; Emax [9]: 58%; Emax [10]: 35%; Emax [11]: 81%; Activity [12]: 7 to 8%
CCCc1[nH]c2nc(N)nn2c(=O)c1Cc1cccc(Cl)c1	64%	3.6 nM	Ki ([2]; read-out: pKi (converted)): 3.47 nM
CCCCCCCc1[nH]c2nc(N)nn2c(=O)c1Cc1cccc(Cl)c1	–	178 nM	Ki ([2]; read-out: pKi (converted)): 174 nM
CC(C)c1[nH]c2nc(N)nn2c(=O)c1Cc1ccc(Cl)c(Cl)c1	> 70%	0.6 nM	IC50 ([3]; read-out: pIC50 (converted)): 123 nM
Nc1nc2[nH]c(C3CC3)c(Cc3ccccc3Cl)c(=O)n2n1	27%	14.5 nM	–
CCC(CC)Cc1[nH]c2nc(N)nn2c(=O)c1Cc1cccc(Cl)c1	29%	6.4 nM	–
CC(C)c1[nH]c2nc(N)nn2c(=O)c1Cc1cccc(Cl)c1Cl	> 70%	1.6 nM	IC50 ([3]; read-out: pIC50 (converted)): 81.3 nM; IC50 [5]: 21 nM; Ratio IC50 (Homo sapiens): 4; Emax [6]: 91%; Emax [13]: 75%; Emax [14]: 50%; Emax [9]: 79%; Emax [10]: 56%; Emax [15]: 25%; Activity [12]: 7 to 8%
Nc1nc2[nH]c(C3CC3)c(Cc3cccc(I)c3)c(=O)n2n1	66%	0.9 nM	–
Cc1cccc(Cc2c(C3CC3)[nH]c3nc(N)nn3c2=O)c1	62%	2.5 nM	–
Nc1nc2[nH]c(C3CC3)c(Cc3ccc(Cl)cc3)c(=O)n2n1	31%	1.8 nM	–
